This is an account of results in ChEMBL document CHEMBL1136967, “High-affinity, non-nucleotide-derived competitive antagonists of platelet P2Y12 receptors” (J Med Chem, 2009).

For orientation: Ki means the equilibrium dissociation constant of an inhibitor or competing ligand from its target. In general, inhibition refers to the change of the read-out against control, counted positive when it falls. A higher inhibition goes with strong suppression. As usually defined, the Kb is the affinity of an antagonist, worked out from how it opposes an agonist. For orientation: pKb means the negative decadic logarithm of the Kb, by convention in mol/L. The term LD50 denotes the dose at which mortality reaches 50%. Higher therefore signals lower toxicity. In general, EC50 refers to the concentration needed to bring the measured effect to its halfway point. High values mean a need for much substance, low ones an effect from little substance.

For the first series, the target named is T1, P2Y purinoceptor 12 (Homo sapiens, UniProt Q9H244). Briefly: Displacement of [3H]PSB0413 from human platelet P2Y12 receptor.
T1 sequence (Q9H244 whole entry): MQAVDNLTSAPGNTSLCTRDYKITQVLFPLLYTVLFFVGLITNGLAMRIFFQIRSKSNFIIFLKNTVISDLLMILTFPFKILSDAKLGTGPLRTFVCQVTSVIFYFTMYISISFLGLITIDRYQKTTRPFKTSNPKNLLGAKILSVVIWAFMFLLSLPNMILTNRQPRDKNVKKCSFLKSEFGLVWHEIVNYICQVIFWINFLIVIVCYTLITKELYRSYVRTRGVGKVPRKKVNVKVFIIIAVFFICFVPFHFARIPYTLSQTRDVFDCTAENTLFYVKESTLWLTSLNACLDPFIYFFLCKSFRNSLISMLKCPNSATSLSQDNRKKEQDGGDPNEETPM
Conditions: not given
An outline of the steps:
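Membranes from outdated human blood-bank platelets (4-5 days post-donation), washed, centrifuged, homogenized, stored at -80 °C. 100 µg protein incubated with 5 nM [³H]PSB-0413 in 50 mM Tris-HCl pH 7.4 for 1 h at rt, then filtered over GF/B. Nonspecific binding with 1 mM ADP. Screen at 10 µM. Ki from curves of 6-7 concentrations over 3 log units. At least three experiments in triplicate.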
Compound `COC(=O)c1cc(O)c2c(c1)C(=O)c1cccc(O)c1C2=O` [RHEIN METHYLESTER] had a Ki greater than 10 µM.

Regarding `Nc1c(S(=O)(=O)O)cc(NCc2ccccc2)c2c1C(=O)c1ccccc1C2=O`, the Ki was greater than 10 µM.

With `Nc1c(S(=O)(=O)O)cc(Nc2ccccc2O)c2c1C(=O)c1ccccc1C2=O`, the Ki came to 10 µM. This lies in the double-digit micromolar range.

In turn, `Nc1c(S(=O)(=O)O)cc(Nc2cccc([N+](=O)[O-])c2)c2c1C(=O)c1ccccc1C2=O` yielded a Ki greater than 10 µM.

`Cc1cc(O)c2c(c1)C(=O)c1cc(O[C@@H]3OC[C@](O)(CO)[C@H]3O)cc(O)c1C2=O` [FRANGULIN B]: the Ki was greater than 10 µM.

On to `Nc1c(S(=O)(=O)O)cc(NCCc2ccccc2)c2c1C(=O)c1ccccc1C2=O`, for which the Ki was greater than 10 µM.

On to `Nc1ccccc1Nc1cc(S(=O)(=O)O)c(N)c2c1C(=O)c1ccccc1C2=O`, for which the Ki is greater than 10 µM.

In the case of `CN(C)[C@@H]1C(O)=C(C(N)=O)C(=O)[C@@]2(O)C(O)=C3C(=O)c4c(O)cccc4[C@@](C)(O)[C@H]3C[C@@H]12` [TETRACYCLINE], the Ki is greater than 10 µM.

With `Cc1cc(O)c2c(c1)C(=O)c1cc(O)cc(O)c1C2=O` [EMODIN], the Ki was greater than 10 µM.

For the compound `O=C1c2c(O)cccc2C([C@@H]2O[C@H](CO)[C@@H](O)[C@H](O)[C@H]2O)c2cc(CO)cc(O)c21` (stereo partly drawn) [ALOIN], the Ki is greater than 10 µM.

In turn, `Nc1c(S(=O)(=O)O)cc(Nc2ccc(Nc3ccccc3)c(C(=O)O)c2)c2c1C(=O)c1ccccc1C2=O` yielded a Ki of 0.021 µM.

Compound `Cc1cc(O)c2c(c1)C(=O)c1cc(O[C@@H]3O[C@@H](C)[C@H](O)[C@@H](O)[C@H]3O)cc(O)c1C2=O` [FRANGULIN A] yielded a Ki greater than 10 µM.

Another series has as its target T1, P2Y purinoceptor 12. Briefly: Displacement of [3H]PSB0413 from human platelet P2Y12 receptor at 10 uM.
Conditions: not given
In short, it runs like this: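 Human platelet membranes (100 µg protein) incubated with 5 nM [3H]PSB-0413 and test compound at 10 µM in 50 mM Tris-HCl pH 7.4 for 1 h at rt, then filtered over GF/B. Nonspecific binding defined with 1 mM ADP; result expressed as % inhibition of radioligand binding.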
(In general: Displacement assays read how much labelled ligand stays bound in the presence of the test substance.)
Consider `COC(=O)c1cc(O)c2c(c1)C(=O)c1cccc(O)c1C2=O` [RHEIN METHYLESTER], for which the inhibition came out at 2%.

Regarding `Nc1c(S(=O)(=O)O)cc(NCc2ccccc2)c2c1C(=O)c1ccccc1C2=O`, the inhibition was 11%.

As to `Nc1c(S(=O)(=O)O)cc(Nc2ccccc2O)c2c1C(=O)c1ccccc1C2=O`, the inhibition came to 45%.

In turn, `Nc1c(S(=O)(=O)O)cc(Nc2cccc([N+](=O)[O-])c2)c2c1C(=O)c1ccccc1C2=O` yielded an inhibition of 17%.

With `Cc1cc(O)c2c(c1)C(=O)c1cc(O[C@@H]3OC[C@](O)(CO)[C@H]3O)cc(O)c1C2=O` [FRANGULIN B], the inhibition came to 4%.

The compound `Nc1c(S(=O)(=O)O)cc(NCCc2ccccc2)c2c1C(=O)c1ccccc1C2=O` came in with an inhibition of 16%.

For `Nc1ccccc1Nc1cc(S(=O)(=O)O)c(N)c2c1C(=O)c1ccccc1C2=O`, the inhibition was determined as 37%.

Compound `CN(C)[C@@H]1C(O)=C(C(N)=O)C(=O)[C@@]2(O)C(O)=C3C(=O)c4c(O)cccc4[C@@](C)(O)[C@H]3C[C@@H]12` [TETRACYCLINE] showed an inhibition of 2%.

`Cc1cc(O)c2c(c1)C(=O)c1cc(O)cc(O)c1C2=O` [EMODIN] showed an inhibition of 5%.

Compound `O=C1c2c(O)cccc2C([C@@H]2O[C@H](CO)[C@@H](O)[C@H](O)[C@H]2O)c2cc(CO)cc(O)c21` (stereo partly drawn) [ALOIN] returned an inhibition of 2%.

In turn, `Cc1cc(O)c2c(c1)C(=O)c1cc(O[C@@H]3O[C@@H](C)[C@H](O)[C@@H](O)[C@H]3O)cc(O)c1C2=O` [FRANGULIN A] registered an inhibition of 4%.

The target of a further series is T1, P2Y purinoceptor 12. Briefly: Antagonist activity at P2Y12 receptor expressed in human astrocytoma cells assessed as right shift of concentration response curve. The format is functional, cell-based.
Conditions: not given
With `Nc1c(S(=O)(=O)O)cc(Nc2ccc(Nc3ccccc3)c(S(=O)(=O)O)c2)c2c1C(=O)c1ccccc1C2=O`, the antagonist equilibrium constant (Kb) came to 0.0004 µM and the pKb stood at 9.4.

Tested on in the next series: not listed separately
As to the kind of experiment: Toxicity in po dosed rat. The conditions noted are these: in vivo. The format is organism-based.
On to `Nc1ccc(-c2ccc(N)c3c2C(=O)c2ccccc2C3=O)c2c1C(=O)c1ccccc1C2=O`, for which the LD50 was greater than 5000 mg/kg.

For another series, the species on record is Homo sapiens. As to the kind of experiment: Selectivity for human platelet P2Y12 receptor over human P2Y1 receptor.
Conditions: not given
The compound `Nc1c(S(=O)(=O)O)cc(Nc2ccc(Nc3ncccn3)c(S(=O)(=O)O)c2)c2c1C(=O)c1ccccc1C2=O` showed a fold change (FC) of 100.

The species entered for another series is Homo sapiens. Briefly: Selectivity for human platelet P2Y12 receptor over human P2Y2 receptor.
Conditions: not given
As for `Nc1c(S(=O)(=O)O)cc(Nc2ccc(Nc3ncccn3)c(S(=O)(=O)O)c2)c2c1C(=O)c1ccccc1C2=O`, the fold change (FC) turned out to be 100.

The species entered for the next series is Homo sapiens. Briefly: Selectivity for human platelet P2Y12 receptor over human P2Y4 receptor.
Conditions: not given
As to `Nc1c(S(=O)(=O)O)cc(Nc2ccc(Nc3ncccn3)c(S(=O)(=O)O)c2)c2c1C(=O)c1ccccc1C2=O`, the fold change (FC) was 100.

The species named for a further series is Homo sapiens. Briefly: Selectivity for human platelet P2Y12 receptor over human P2X2 receptor.
Conditions: not given
`Nc1c(S(=O)(=O)O)cc(Nc2ccc(Nc3ncccn3)c(S(=O)(=O)O)c2)c2c1C(=O)c1ccccc1C2=O` showed a fold change (FC) of 100.

For another series, the species on record is Homo sapiens. As to the kind of experiment: Selectivity for human platelet P2Y12 receptor over human P2X4 receptor.
Conditions: not given
On to `Nc1c(S(=O)(=O)O)cc(Nc2ccc(Nc3ncccn3)c(S(=O)(=O)O)c2)c2c1C(=O)c1ccccc1C2=O`, for which the fold change (FC) came out at 100.

Tested on in another series: not listed separately
Briefly: Cytotoxicity against human 1321N1 cells after 72 hrs to 144 hrs by MTT assay.
Conditions: not given
The format is functional, cell-based. An outline of the steps:
(§1)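 Cells grown in DMEM with 10% fetal calf serum, penicillin and streptomycin at 37 °C, 5% CO₂. Seeded at 2000 cells/well, 24 h, then medium renewed and compounds added (DMSO stocks; final DMSO 1%) at 0.1, 1 and 100 µM, or full dose-inhibition curves. Exposure 72-144 h. MTT 1 h, crystals dissolved in DMSO, absorbance 570 nm (reference 690 nm). Viability relative to 1% DMSO wells. Triplicates, 3-8 experiments.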
(In general: Formazan colour is commonly taken as a measure of viable cells.)
Consider `O=c1[nH]cc(F)c(=O)[nH]1` [FLUOROURACIL], for which the EC50 stood at 53.2 µM. That is a double-digit micromolar value.

Tested on in a further series: not listed separately
As to the kind of experiment: Cytotoxicity against human 1539 cells after 72 hrs to 144 hrs by MTT assay. The format is functional, cell-based.
Conditions: not given
An outline of the steps: as §1
With `O=c1[nH]cc(F)c(=O)[nH]1` [FLUOROURACIL], the EC50 came out at 5.71 µM.
